Calls of active or inactive are those of the source. No cut-off for these calls is given here.
What was measured:
[1] = Inhibition of SREBP/SCAP (unknown origin) transfected with CHO-K1 cells cotransfected with pSRE-Luc/pAC-beta-gal measured after 24 hrs by Steady-Glo luciferase assay; format: cell-based; details: CHO-K1, 24 h
In short: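 IC50 taken from a dose-response in CHO-K1 cells transfected with an SRE-driven luciferase reporter. Cells were treated with various compound concentrations in lipid-free medium. Luciferase read-out, mean ± SD.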

[2] = test system: CHO-K1; test: Downregulation of SCAP protein level in wild type CHO-K1 cells at 15 uM measured after 24 hrs by Western blot analysis; format: functional, cell-based; details: Cricetulus griseus
In short: (§1)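 Wild-type CHO-K1 cells or CHO-K1 cells overexpressing FLAG-SCAP(1–767) held in lipid-free medium with 15 μM compound for 24 h. Lysis in RIPA with protease inhibitors, 20 000g spin, BCA protein assay, SDS-PAGE and immunoblot. Endogenous SCAP probed with anti-hamster SCAP, the overexpressed form with anti-FLAG M2, actin as loading control. HRP chemiluminescence detection.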

[3] = test system: CHO-K1; test: Downregulation of SCAP protein level in CHO-K1 cells harbouring FLAG-SCAP (1 to 767 residues) at 15 uM measured after 24 hrs by Western blot analysis; format: functional, cell-based; details: Cricetulus griseus; in short: as §1
[4] = test system: CHO-K1; test: Inhibition of SREBP/SCAP (unknown origin) transfected with CHO-K1 cells cotransfected with pSRE-Luc/pAC-beta-gal at 5 uM measured after 24 hrs by Steady-Glo luciferase assay; format: cell-based; details: Homo sapiens
In short: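 CHO-K1 cells transfected with an SRE-controlled luciferase reporter, exposed to compounds at 5 μM in lipid-free medium. 25(OH)D3 tested alongside as control. Luciferase signal reported as mean ± SD.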

[5] = target: T1, Vitamin D3 receptor (Homo sapiens) (UniProt P11473); test: Activation of VDR (unknown origin) transfected in CHO-K1 cells assessed as luciferase activity at 5 uM measured after 24 hrs by Steady-Glo luciferase assay; format: cell-based; details: filed as activator
T1 sequence (whole entry): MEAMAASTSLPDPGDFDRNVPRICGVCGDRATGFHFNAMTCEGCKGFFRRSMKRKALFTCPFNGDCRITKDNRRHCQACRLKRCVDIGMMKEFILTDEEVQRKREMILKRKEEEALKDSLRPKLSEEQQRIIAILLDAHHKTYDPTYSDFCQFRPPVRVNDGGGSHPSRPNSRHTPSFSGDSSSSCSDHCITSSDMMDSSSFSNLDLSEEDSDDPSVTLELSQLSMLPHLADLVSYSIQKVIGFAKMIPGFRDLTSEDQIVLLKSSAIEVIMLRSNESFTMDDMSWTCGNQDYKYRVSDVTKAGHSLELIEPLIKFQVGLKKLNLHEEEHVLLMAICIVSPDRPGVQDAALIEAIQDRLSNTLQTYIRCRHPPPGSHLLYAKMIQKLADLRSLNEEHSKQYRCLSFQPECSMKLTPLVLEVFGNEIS
In short: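 CHO-K1 cells transfected with a VDRE-driven luciferase reporter, then treated with compounds at 5 μM in lipid-free medium. 25(OH)D3 run in parallel as control, DMSO as negative control. Luciferase read-out, mean ± SD.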

| IC50 [1] | Activity [5] | Structure (SMILES) | Activity [2] | Activity [3] | inhibition [4] |
| --- | --- | --- | --- | --- | --- |
| 3500 nM |  | C[C@H](CCC(F)(F)C(C)(C)O)[C@H]1CC[C@H]2/C(=C/Cn3nnnc3-c3ccccc3)CCC[C@]12C | Active | Active |  |
| 1400 nM |  | Cc1cccc(-c2nnnn2C/C=C2\CCC[C@]3(C)[C@@H]([C@H](C)CCC(F)(F)C(C)(C)O)CC[C@@H]23)c1 | Active | Active | Active |
|  | Active | Cc1ccc(-c2nnn(C/C=C3\CCC[C@]4(C)[C@@H]([C@H](C)CCC(F)(F)C(C)(C)O)CC[C@@H]34)n2)cc1 |  |  |  |
|  | Active | C[C@H](CCC(F)(F)C(C)(C)O)[C@H]1CC[C@H]2/C(=C/Cn3nnnc3-c3ccc(C(F)(F)F)cc3)CCC[C@]12C |  |  |  |
|  |  | C=C1CC[C@H](O)C/C1=C/C=C1\CCC[C@]2(C)[C@@H]([C@H](C)CCCC(C)(C)O)CC[C@@H]12 | Active | Active |  |
|  | Active | C[C@H](CCC(F)(F)C(C)(C)O)[C@H]1CC[C@H]2/C(=C/Cn3nnnc3-c3ccc(Cl)cc3)CCC[C@]12C |  |  |  |
|  | Active | C[C@H](CCC(F)(F)C(C)(C)O)[C@H]1CC[C@H]2/C(=C/Cn3nnc(-c4ccc(C(F)(F)F)cc4)n3)CCC[C@]12C |  |  |  |
|  | Active | C[C@H](CCC(F)(F)C(C)(C)O)[C@H]1CC[C@H]2/C(=C/Cn3nnc(-c4ccc(Cl)cc4)n3)CCC[C@]12C |  |  |  |
| 2000 nM |  | C[C@H](CCC(F)(F)C(C)(C)O)[C@H]1CC[C@H]2/C(=C/Cn3nnc(-c4ccccc4Cl)n3)CCC[C@]12C | Active | Active | Active |
|  | Active | Cc1ccc(-c2nnnn2C/C=C2\CCC[C@]3(C)[C@@H]([C@H](C)CCC(F)(F)C(C)(C)O)CC[C@@H]23)cc1 |  |  |  |
